{
  "source": "ChEMBL document CHEMBL1124031",
  "about": "“6-[18F]fluorometaraminol: a radiotracer for in vivo mapping of adrenergic nerves of the heart” (J Med Chem, 1988)",
  "key": {"[1]": {"species_on_record": "Rattus norvegicus", "test": "Concentration of compound in left atrium of rats, pretreated with desmethylimipramine, assessed using [18F]- as radiotracer;Dose/g", "format": "ADME, organism-based, Cardiac atrium", "conditions": "in vivo", "in_short": "(§1)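 Female Sprague–Dawley rats (230–290 g) got DMI·HCl 10 mg/kg ip, or an equal volume of saline ip for controls, 30 min before iv [18F] tracer (5 µCi). Killed 1.5 h after tracer. Duplicate tissue samples were weighed and gamma counted. Values are decay-corrected % dose/g normalized to 250 g body weight, mean ± SEM, four rats per group.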"}, "[2]": {"species_on_record": "Rattus norvegicus", "test": "Desmethylimipramine blockade of compound with [3H]NE as radiotracer, and percentage change was measured in rat right atrium", "format": "functional, Cardiac atrium", "in_short": "(§2)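 Comparison study with [3H]NE (levo-[7-3H], 15–20 Ci/mmol) as tracer in female Sprague–Dawley rats (230–290 g). Rats were pretreated with DMI·HCl 10 mg/kg ip, or an equal volume of saline ip, 30 min before iv tracer. Value is the percent change in tissue tracer concentration versus saline controls; five rats per group.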"}, "[3]": {"species_on_record": "Rattus norvegicus", "test": "Concentration of compound in right ventricle of rats, pretreated with desmethylimipramine, assessed using [18F]- as radiotracer;Dose/g", "format": "ADME, organism-based, Heart right ventricle", "conditions": "in vivo", "in_short": "as §1"}, "[4]": {"species_on_record": "Rattus norvegicus", "test": "Desmethylimipramine blockade of compound with [3H]NE as radiotracer, and percentage change was measured in rat right ventricle", "format": "functional, Heart right ventricle", "in_short": "as §2"}, "[5]": {"species_on_record": "Rattus norvegicus", "test": "Desmethylimipramine blockade of compound with [3H]-NE as radiotracer, and percentage change was measured in rat left ventricle", "format": "functional, Heart left ventricle", "in_short": "as §2"}, "[6]": {"species_on_record": "Rattus norvegicus", "test": "Concentration of compound in liver of rats, pretreated with desmethylimipramine, assessed using [18F]- as radiotracer;Dose/g", "format": "ADME, organism-based", "conditions": "in vivo", "in_short": "as §1"}, "[7]": {"species_on_record": "Rattus norvegicus", "test": "Concentration of compound in left ventricle of rats, pretreated with desmethylimipramine, assessed using [18F]- as radiotracer;Dose/g", "format": "ADME, organism-based, Heart left ventricle", "conditions": "in vivo", "in_short": "as §1"}, "[8]": {"species_on_record": "Rattus norvegicus", "test": "Desmethylimipramine blockade of compound with [3H]NE as radiotracer, and percentage change was measured in rat blood", "format": "functional", "in_short": "as §2"}, "[9]": {"species_on_record": "Rattus norvegicus", "test": "Concentration of compound in spleen of rats, pretreated with desmethylimipramine, assessed using [18F]- as radiotracer;Dose/g", "format": "ADME, organism-based", "conditions": "in vivo", "in_short": "as §1"}, "[10]": {"species_on_record": "Rattus norvegicus", "test": "Concentration of compound in blood of rats, pretreated with desmethylimipramine, assessed using [18F]- as radiotracer;Dose/g", "format": "ADME, organism-based", "conditions": "in vivo", "in_short": "as §1"}, "[11]": {"species_on_record": "Rattus norvegicus", "test": "Concentration of compound in right atrium of rats, pretreated with desmethylimipramine, assessed using [18F]- as radiotracer;Dose/g", "format": "ADME, organism-based, Cardiac atrium", "conditions": "in vivo", "in_short": "as §1"}, "[12]": {"species_on_record": "Rattus norvegicus", "test": "Desmethylimipramine blockade of compound with [3H]NE as radiotracer, and percentage change was measured in rat spleen", "format": "functional", "in_short": "as §2"}, "[13]": {"species_on_record": "Rattus norvegicus", "test": "Desmethylimipramine blockade of compound with [3H]NE as radiotracer, and percentage change was measured in rat left atrium", "format": "functional, Cardiac atrium", "in_short": "as §2"}},
  "data": [
    {"smiles": "CC(N)C(O)c1cc(O)ccc1F", "note": "(stereo not drawn)", "values": [
      {"measurement": "Dose", "setting": "[1]", "value": 0.24, "unit": "%"},
      {"measurement": "Change", "setting": "[2]", "value": -95, "unit": "%"},
      {"measurement": "Dose", "setting": "[3]", "value": 0.2, "unit": "%"},
      {"measurement": "Change", "setting": "[4]", "value": -96, "unit": "%"},
      {"measurement": "Change", "setting": "[5]", "value": -97, "unit": "%"},
      {"measurement": "Dose", "setting": "[6]", "value": 0.77, "unit": "%"},
      {"measurement": "Dose", "setting": "[7]", "value": 0.15, "unit": "%"},
      {"measurement": "Change", "setting": "[8]", "value": 55, "unit": "%"},
      {"measurement": "Dose", "setting": "[9]", "value": 0.2, "unit": "%"},
      {"measurement": "Dose", "setting": "[10]", "value": 0.12, "unit": "%"},
      {"measurement": "Dose", "setting": "[11]", "value": 0.24, "unit": "%"},
      {"measurement": "Change", "setting": "[12]", "value": -86, "unit": "%"},
      {"measurement": "Change", "setting": "[13]", "value": -95, "unit": "%"}
    ]}
  ]
}
